Experimental data published in ChEMBL document CHEMBL3603810, “Discovery of Potent and Selective RSK Inhibitors as Biological Probes” (J Med Chem, 2015).
Activity calls are given as the source filed them. The calls are words filed in the database; no cut-off is given here.

Tests used:
[1] = target: Ribosomal protein S6 kinase alpha-3 (Homo sapiens, UniProt P51812)
[2] = target: Ribosomal protein S6 kinase alpha-3 (Mus musculus, UniProt P18654); test: Inhibition of RSK2 in mouse BAF cells expressing activated FGFR assessed as reduction of YB1 phosphorylation at Ser102 by electochemiluminescence assay; format: cell-based
Sequence of Ribosomal protein S6 kinase alpha-3 (Mus musculus, UniProt P18654) (P18654 whole entry): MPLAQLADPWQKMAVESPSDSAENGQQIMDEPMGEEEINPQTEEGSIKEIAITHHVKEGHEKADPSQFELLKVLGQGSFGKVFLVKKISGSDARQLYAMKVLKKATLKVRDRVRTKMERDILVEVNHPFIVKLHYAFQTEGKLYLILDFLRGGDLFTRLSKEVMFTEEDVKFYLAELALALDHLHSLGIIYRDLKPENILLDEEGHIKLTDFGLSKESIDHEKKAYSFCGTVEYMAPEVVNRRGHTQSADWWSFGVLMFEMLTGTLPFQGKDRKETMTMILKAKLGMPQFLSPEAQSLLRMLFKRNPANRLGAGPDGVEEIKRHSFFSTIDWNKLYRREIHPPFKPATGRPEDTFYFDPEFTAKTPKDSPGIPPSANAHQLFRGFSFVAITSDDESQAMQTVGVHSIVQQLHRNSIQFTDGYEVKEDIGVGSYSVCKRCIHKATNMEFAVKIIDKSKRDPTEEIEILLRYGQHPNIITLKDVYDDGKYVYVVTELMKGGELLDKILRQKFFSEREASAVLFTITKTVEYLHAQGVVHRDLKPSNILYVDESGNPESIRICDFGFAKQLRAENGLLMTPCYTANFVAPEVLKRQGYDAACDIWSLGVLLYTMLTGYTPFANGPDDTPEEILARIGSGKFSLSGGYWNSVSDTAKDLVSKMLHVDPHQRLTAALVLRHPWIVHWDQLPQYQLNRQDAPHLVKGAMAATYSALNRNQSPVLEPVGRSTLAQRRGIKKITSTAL
Method in brief: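 Cellular Ser102-phospho-YB1 ECL immunoassay in mouse BAF cells engineered to express activated FGFR. RIPA lysates are bound overnight at 4 °C to high-bind plates. Plates are blocked 2 h at rt with 10% BSA. Detection uses phospho-Ser102 YB1 antibody (1.3 μg/mL, 2 h rt), then sulfo-tag goat anti-rabbit antibody (0.5 μg/mL, 2 h rt), then MSD read buffer.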

[3] = system: Caco-2; test: Permeability across human Caco2 cells; format: ADME, cell-based
[4] = target: Serine/threonine-protein kinase PLK1 (Homo sapiens) (UniProt P53350); test: Binding affinity to DNA-tagged PLK (unknown origin) at 10 uM by qPCR analysis
Sequence of Serine/threonine-protein kinase PLK1 (Homo sapiens) (P53350 whole entry): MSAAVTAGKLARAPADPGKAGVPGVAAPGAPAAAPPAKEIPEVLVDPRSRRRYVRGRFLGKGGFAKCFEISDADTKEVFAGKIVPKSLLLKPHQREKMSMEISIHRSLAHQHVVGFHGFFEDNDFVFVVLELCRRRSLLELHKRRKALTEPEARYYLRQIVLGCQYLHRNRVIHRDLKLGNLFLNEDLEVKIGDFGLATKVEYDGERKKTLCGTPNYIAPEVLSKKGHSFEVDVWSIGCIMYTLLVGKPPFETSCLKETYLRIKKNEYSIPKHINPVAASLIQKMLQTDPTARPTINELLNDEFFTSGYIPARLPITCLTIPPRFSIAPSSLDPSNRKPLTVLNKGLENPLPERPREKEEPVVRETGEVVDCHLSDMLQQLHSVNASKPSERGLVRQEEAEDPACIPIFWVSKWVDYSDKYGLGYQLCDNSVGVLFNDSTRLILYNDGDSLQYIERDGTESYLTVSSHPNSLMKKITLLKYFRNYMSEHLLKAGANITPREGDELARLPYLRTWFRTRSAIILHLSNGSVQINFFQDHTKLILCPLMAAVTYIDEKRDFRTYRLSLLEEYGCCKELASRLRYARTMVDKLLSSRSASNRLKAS
Method in brief: (§1)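 Competitive binding panel (KinomeScan) run at 10 μM test concentration, 96 kinases in the panel, or 442 in the expanded panel. Results are reported as […], where smaller values mean stronger binding.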

[5] = target: Ribosomal protein S6 kinase alpha-6 (Homo sapiens) (UniProt Q9UK32); test: Binding affinity to DNA-tagged RSK4 N-terminal kinase domain (unknown origin) assessed as level of protein captured on solid support at 10 uM by qPCR analysis relative to control; method in brief: as §1
Sequence of Ribosomal protein S6 kinase alpha-6 (Homo sapiens) (Q9UK32 whole entry, the tested form may be a part): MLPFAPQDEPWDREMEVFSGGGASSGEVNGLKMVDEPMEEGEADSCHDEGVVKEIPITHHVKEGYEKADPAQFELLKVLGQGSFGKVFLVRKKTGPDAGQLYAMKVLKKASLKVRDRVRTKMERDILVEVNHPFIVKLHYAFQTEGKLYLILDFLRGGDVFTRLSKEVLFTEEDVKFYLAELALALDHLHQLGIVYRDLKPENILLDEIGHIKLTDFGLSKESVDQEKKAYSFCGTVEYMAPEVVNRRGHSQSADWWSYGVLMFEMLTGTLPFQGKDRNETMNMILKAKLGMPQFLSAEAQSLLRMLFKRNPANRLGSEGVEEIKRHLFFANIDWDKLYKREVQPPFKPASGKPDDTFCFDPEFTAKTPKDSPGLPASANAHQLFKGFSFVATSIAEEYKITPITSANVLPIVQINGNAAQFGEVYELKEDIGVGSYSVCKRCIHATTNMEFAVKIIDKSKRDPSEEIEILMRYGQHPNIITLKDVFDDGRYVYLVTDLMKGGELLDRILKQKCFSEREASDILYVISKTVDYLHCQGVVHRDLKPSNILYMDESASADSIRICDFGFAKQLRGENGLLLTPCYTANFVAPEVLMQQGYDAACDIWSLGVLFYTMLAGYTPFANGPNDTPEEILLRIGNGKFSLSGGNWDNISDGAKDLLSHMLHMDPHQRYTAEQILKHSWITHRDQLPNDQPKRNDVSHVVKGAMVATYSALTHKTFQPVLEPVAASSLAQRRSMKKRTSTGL

[6] = target: Ribosomal protein S6 kinase alpha-2 (Homo sapiens) (UniProt Q15349); test: Binding affinity to DNA-tagged RSK3 N-terminal kinase domain (unknown origin) assessed as level of protein captured on solid support at 10 uM by qPCR analysis relative to control; method in brief: as §1
Sequence of Ribosomal protein S6 kinase alpha-2 (Homo sapiens) (Q15349 whole entry, the tested form may be a part): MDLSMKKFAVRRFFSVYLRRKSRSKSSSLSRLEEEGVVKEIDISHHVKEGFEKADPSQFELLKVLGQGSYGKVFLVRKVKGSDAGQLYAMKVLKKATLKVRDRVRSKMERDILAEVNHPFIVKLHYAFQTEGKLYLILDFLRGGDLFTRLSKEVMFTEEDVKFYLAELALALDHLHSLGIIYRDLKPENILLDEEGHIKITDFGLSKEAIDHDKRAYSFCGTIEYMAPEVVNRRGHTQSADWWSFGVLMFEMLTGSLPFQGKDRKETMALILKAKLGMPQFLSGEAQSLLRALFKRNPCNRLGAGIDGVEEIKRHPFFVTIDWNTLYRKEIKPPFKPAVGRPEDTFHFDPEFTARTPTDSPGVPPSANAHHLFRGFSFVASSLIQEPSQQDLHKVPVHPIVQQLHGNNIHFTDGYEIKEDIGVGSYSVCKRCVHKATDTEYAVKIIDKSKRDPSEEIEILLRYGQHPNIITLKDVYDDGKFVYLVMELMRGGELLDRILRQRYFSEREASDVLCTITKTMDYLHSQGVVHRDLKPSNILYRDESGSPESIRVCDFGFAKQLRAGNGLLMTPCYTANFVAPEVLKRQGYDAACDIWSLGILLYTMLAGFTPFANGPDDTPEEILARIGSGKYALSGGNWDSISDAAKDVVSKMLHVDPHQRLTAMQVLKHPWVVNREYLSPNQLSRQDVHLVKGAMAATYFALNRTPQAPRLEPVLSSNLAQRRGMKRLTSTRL

[7] = target: Ribosomal protein S6 kinase alpha-1 (Homo sapiens) (UniProt Q15418); test: Binding affinity to DNA-tagged RSK1 N-terminal kinase domain (unknown origin) assessed as level of protein captured on solid support at 10 uM by qPCR analysis relative to control; method in brief: as §1
Sequence of Ribosomal protein S6 kinase alpha-1 (Homo sapiens) (Q15418 whole entry, the tested form may be a part): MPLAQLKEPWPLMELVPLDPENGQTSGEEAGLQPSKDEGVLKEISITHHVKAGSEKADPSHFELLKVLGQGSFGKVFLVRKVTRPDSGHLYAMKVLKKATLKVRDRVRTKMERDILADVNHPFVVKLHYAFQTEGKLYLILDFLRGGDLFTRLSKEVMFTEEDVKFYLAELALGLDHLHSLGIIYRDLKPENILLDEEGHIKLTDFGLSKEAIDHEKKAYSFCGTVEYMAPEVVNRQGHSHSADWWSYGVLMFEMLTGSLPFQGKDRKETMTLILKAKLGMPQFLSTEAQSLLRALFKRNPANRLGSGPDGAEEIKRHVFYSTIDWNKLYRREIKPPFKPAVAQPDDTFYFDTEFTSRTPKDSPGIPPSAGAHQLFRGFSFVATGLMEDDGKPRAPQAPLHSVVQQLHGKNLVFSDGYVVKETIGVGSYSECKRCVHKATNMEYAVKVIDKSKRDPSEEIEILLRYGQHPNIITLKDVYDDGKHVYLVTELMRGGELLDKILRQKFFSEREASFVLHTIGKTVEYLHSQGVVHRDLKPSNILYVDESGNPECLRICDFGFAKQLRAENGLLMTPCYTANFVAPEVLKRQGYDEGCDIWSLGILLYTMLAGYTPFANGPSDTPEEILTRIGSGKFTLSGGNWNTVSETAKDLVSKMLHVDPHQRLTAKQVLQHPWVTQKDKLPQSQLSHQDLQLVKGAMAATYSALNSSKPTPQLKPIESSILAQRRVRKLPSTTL

[8] = Clearance in iv dosed Sprague-Dawley rat; format: ADME, organism-based; conditions: in vivo
Method in brief: (§2)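 Single-dose plasma pharmacokinetics in male Sprague-Dawley rats following intravenous administration.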

[9] = Volume of distribution at steady state in iv dosed Sprague-Dawley rat; format: ADME, organism-based; conditions: in vivo, read-out: Vdss; method in brief: as §2
[10] = Plasma half life in iv dosed Sprague-Dawley rat; format: ADME, organism-based; method in brief: as §2
[11] = Clearance in rat liver microsomes; format: ADME; conditions: read-out: CLH

Sequence of Ribosomal protein S6 kinase alpha-3 (Homo sapiens, UniProt P51812) (P51812 whole entry): as the sequence (P18654 whole entry) above, with G45V counted along it

Structure (SMILES) | IC50 [1] | EC50 [2] | other results
CN1CCN(c2ccc(-c3cc(N)ncc3-c3cc(F)c(O)c(F)c3)cc2)CC1 | 6 nM | 440 nM | –
CNc1ncc(-c2cc(F)c(O)c(F)c2)c(-c2ccc(C)cc2)n1 | 13 nM | 690 nM | –
CC(C)c1ccncc1-c1cc(F)c(O)c(F)c1 | 780 nM | > 20000 nM | –
Cc1ccc(-c2nc(N)ncc2-c2cc(F)c(O)c(F)c2)cc1 | 10 nM | 360 nM | –
Oc1c(F)cc(-c2cnccc2-c2ccc(F)cc2)cc1F | 94 nM | 10400 nM | –
Oc1c(F)cc(-c2cnccc2-c2ccc(N3CCNCC3)cc2)cc1F | 6 nM | 140 nM | –
Oc1c(F)cc(-c2cnccc2-c2cccc(-c3cn[nH]c3)c2)cc1F | 5 nM | 1100 nM | –
Oc1ccc(-c2ccncc2-c2ccc(O)cc2)cc1 | 180 nM | 9300 nM | permeability [3]: permeable
CC(C)CNc1cc(-c2ccc(N3CCN(C)CC3)cc2)c(-c2cc(F)c(O)c(F)c2)cn1 | 22 nM | 2500 nM | –
Oc1ccc(-c2[nH]ncc2-c2ccccc2)cc1 | 150 nM | > 20000 nM | –
Oc1ccc(-c2cn[nH]c2-c2cc(F)c(O)c(F)c2)cc1 | 6 nM | 1400 nM | –
CC(C)Nc1ncc(-c2cc(F)c(O)c(F)c2)c(-c2ccc(N3CCN(C)CC3)cc2)n1 | 20 nM | 610 nM | –
Cc1ccc(-c2ccncc2-c2cc(F)c(O)c(F)c2)cc1 | 7 nM | 1600 nM | –
Cc1ccc(Nc2cc(-c3ccc(N4CCN(C)CC4)cc3)c(-c3cc(F)c(O)c(F)c3)cn2)cc1 | 6 nM | 690 nM | –
Nc1n[nH]c(-c2ccc(O)cc2)c1-c1ccccc1 | 53 nM | 3200 nM | –
Oc1ccc(-c2cn[nH]c2-c2ccc(O)cc2)cc1 | 24 nM | 2800 nM | permeability [3]: permeable
COc1ccc(-c2ccncc2-c2cc(F)c(O)c(F)c2)cc1 | 8 nM | 1100 nM | –
Oc1ccc(-c2cn[nH]c2-c2ccccc2)cc1 | 2500 nM | > 20000 nM | –

Structure (SMILES) | IC50 [1] | EC50 [2] | other results
Cc1cccc(-c2ccncc2-c2cc(F)c(O)c(F)c2)c1 | 32 nM | 4100 nM | –
CC(C)CCN1c2nc(Nc3cc(F)c(O)c(F)c3)ncc2N(C)C(=O)[C@H]1C | – | 500 nM | Activity [4]: Active
Oc1c(Cl)cc(-c2cnccc2-c2ccc(F)cc2)cc1Cl | 4800 nM | > 20000 nM | –
Oc1c(F)cc(-c2cnccc2C2CCNCC2)cc1F | 2100 nM | > 20000 nM | –
Oc1c(F)cc(-c2cnccc2C2CCOCC2)cc1F | 130 nM | 2200 nM | –
Cc1ccc(-c2nc(NC(C)C)ncc2-c2cc(F)c(O)c(F)c2)cc1 | 23 nM | 1500 nM | –
COc1cccc(-c2ccncc2-c2cc(F)c(O)c(F)c2)c1 | 46 nM | 5600 nM | –
Oc1ccc(-c2ccncc2-c2cc(F)c(O)c(F)c2)cc1 | 50 nM | 6400 nM | –
CNc1cc(-c2ccc(N3CCN(C)CC3)cc2)c(-c2cc(F)c(O)c(F)c2)cn1 | 14 nM | 580 nM | –
Oc1c(F)cc(-c2cnccc2-c2ccccc2)cc1F | 60 nM | 4200 nM | –
Oc1c(F)cc(-c2cnccc2-c2cccc(N3CCOCC3)c2)cc1F | 18 nM | 2300 nM | –
NCCOc1cccc(-c2ccncc2-c2cc(F)c(O)c(F)c2)c1 | 4 nM | 490 nM | –
CNC(=O)c1ccc(-c2ccncc2-c2cc(F)c(O)c(F)c2)cc1 | 20 nM | 2100 nM | –
CN1CCN(c2cccc(-c3ccncc3-c3cc(F)c(O)c(F)c3)c2)CC1 | 4 nM | 1100 nM | –
COc1ccc(-c2ccncc2-c2cc(F)c(O)c(F)c2)cn1 | 80 nM | 5300 nM | –
Oc1c(F)cc(-c2cnccc2-c2ccc(N3CCOCC3)cc2)cc1F | 4 nM | 210 nM | Activity [4]: inactive; Activity [5]: 0%; Activity [6]: 0.05%; Activity [7]: 0%
CN1CCN(c2ccc(-c3ccncc3-c3cc(F)c(O)c(F)c3)cc2)CC1 | 5 nM | 340 nM | clearance [8]: 166 mL/min/kg; Vd [9]: 1.6 L/kg; half-life [10]: 13 min; microsomal CLint [11]: 170 µL/min/mg
